{"data": "Experimental data gathered from unrelated publications", "HTR6": "5-hydroxytryptamine receptor 6 (HTR6, Homo sapiens, UniProt P50406)", "SIRT6": "NAD-dependent protein deacylase sirtuin-6 (SIRT6, Homo sapiens, UniProt Q8N6T7)", "Plasmepsin II": "Plasmepsin II (Plasmodium falciparum, UniProt P46925)", "CCR2": "C-C chemokine receptor type 2 (CCR2, Homo sapiens, UniProt P41597)", "PTAFR": "Platelet-activating factor receptor (PTAFR, Homo sapiens, UniProt P25105)", "SCN5A": "Sodium channel protein type 5 subunit alpha (SCN5A, Homo sapiens, UniProt Q14524)", "note": "Protocols differ between the studies behind these lines."}
{"Compound": "Nc1ccc(-c2ccncc2)cc1NC(=O)N1CCCC1", "target": "HTR6", "assay": "ligand displacement, radioligand", "setting": "10 µM", "inhibition": "16%"}
{"Compound": "Ic1cccc2cnccc12", "target": "Protein mono-ADP-ribosyltransferase PARP14 (PARP14, Homo sapiens, UniProt Q460N5)", "assay": "enzyme activity, inhibitor", "setting": "10 µM", "inhibition": "7%"}
{"Compound": "N#Cc1cc(Cn2c(N3CCCC3)nc3ccccc32)ccc1F", "target": "HTR6", "assay": "ligand displacement", "setting": "10 µM", "inhibition": "6.5%"}
{"Compound": "NC(=O)c1ccc(C(=O)NOCc2ccc(-n3cccn3)cc2)cc1", "target": "SIRT6", "assay": "enzyme activity, inhibitor, fluorescence", "setting": "100 µM", "inhibition": "91.8%"}
{"Compound": "C/C(=C\\C(=O)OCCCCCCCCC(=O)O)C[C@@H]1OC[C@H](C[C@@H]2O[C@H]2[C@@H](C)[C@H](C)O)[C@@H](O)[C@H]1O", "target": "C-C chemokine receptor type 5 (CCR5, Homo sapiens, UniProt P51681)", "assay": "calcium signal, antagonist", "test system": "U87/CD4/CCR5", "setting": "100 µM", "inhibition": "96%"}
{"Compound": "O=C(NOCc1ccc(C(F)(F)F)cc1)c1ccc(-c2nn[nH]n2)cc1", "target": "SIRT6", "assay": "enzyme activity, inhibitor, fluorescence", "setting": "100 µM", "inhibition": "4.2%"}
{"Compound": "O=[N+]([O-])c1ccc(N2CCN(CCC(O)c3csc4ccc(F)cc34)CC2)c(C(F)(F)F)c1 (stereo not shown)", "target": "Plasmepsin II", "assay": "enzyme activity, inhibitor", "setting": "5 µM", "inhibition": "13%"}
{"Compound": "CN(Cc1ccc(NC(=O)C2=Cc3cc(-c4ccc(OCCCF)cc4)ccc3CCC2)cc1)C1CCOCC1", "target": "CCR2", "assay": "ligand displacement, radioligand", "setting": "1 µM, cell membranes", "inhibition": "48%"}
{"Compound": "CCN(Cc1ccccc1C(F)(F)F)C(=O)C1CCN(S(=O)(=O)c2ccc3[nH]ncc3c2)CC1", "target": "Alpha-1A adrenergic receptor (Adra1a, Rattus norvegicus, UniProt P43140)", "assay": "ligand displacement, radioligand", "setting": "10 µM", "inhibition": "12%"}
{"Compound": "O=[N+]([O-])c1ccc(N2CCC(NCCC(O)c3csc4ccc(F)cc34)CC2)c(C(F)(F)F)c1 (stereo not shown)", "target": "Plasmepsin II", "assay": "enzyme activity, inhibitor", "setting": "5 µM", "inhibition": "0%"}
{"Compound": "O=C(Nc1ccc(S(=O)(=O)N2CCC(Cl)CC2)cc1)c1ccc([N+](=O)[O-])o1", "target": "PTAFR", "assay": "ligand displacement, radioligand", "setting": "10 µM", "inhibition": "39%"}
{"Compound": "NC(=O)c1ccc(C(=O)NOCc2ccc3sc4ccccc4c3c2)cc1", "target": "SIRT6", "assay": "enzyme activity, inhibitor, fluorescence", "setting": "100 µM", "inhibition": "96.2%"}
{"Compound": "O=c1c2ccccc2c(Cc2ccc(Cl)cc2)nn1C1CCCNCC1 (stereo not shown)", "target": "SCN5A", "assay": "ion current, inhibitor, patch clamp", "test system": "CHO", "setting": "10 µM", "inhibition": "62%"}
{"Compound": "CSSc1ccccc1C(=O)O", "target": "Cathepsin B (CTSB, Homo sapiens, UniProt P07858)", "assay": "enzyme activity, inhibitor, fluorescence", "setting": "20 µM", "inhibition": "100%"}
{"Compound": "NCc1cccc(C(=O)NOCc2ccc(C(F)(F)F)cc2)c1", "target": "SIRT6", "assay": "enzyme activity, inhibitor, fluorescence", "setting": "100 µM", "inhibition": "72.2%"}
{"Compound": "CCCCCCCCCCCCNC(=S)NCCCC[C@H](NS(C)(=O)=O)C(=O)N[C@@H](C)C(=O)N[C@@H](CCCNC(=N)N)C(N)=O", "target": "SIRT6", "assay": "enzyme activity, inhibitor", "setting": "10 µM", "inhibition": "30%"}
{"Compound": "NC(=O)c1ccc(C(=O)NOCc2cccc3ccccc23)cc1", "target": "SIRT6", "assay": "enzyme activity, inhibitor, fluorescence", "setting": "100 µM", "inhibition": "92.2%"}
{"Compound": "O=[N+]([O-])c1ccc(N2CCCN(CCC(O)c3csc4ccc(F)cc34)CC2)c(C(F)(F)F)c1 (stereo not shown)", "target": "Plasmepsin II", "assay": "enzyme activity, inhibitor", "setting": "5 µM", "inhibition": "8%"}
{"Compound": "CCCCCCOc1c(OC)cc2c3c1-c1cc4c(cc1CC3N(C)CC2c1ccccc1)OCO4 (stereo not shown)", "target": "5-hydroxytryptamine receptor 7 (HTR7, Homo sapiens, UniProt P34969)", "assay": "ligand displacement, radioligand", "setting": "10 µM", "inhibition": "-14.6%"}
{"Compound": "O=C(c1ccc(F)cc1)N(Cc1ccccc1)C1CCCCC1", "target": "PTAFR", "assay": "cell-free assay", "setting": "10 µM", "inhibition": "6%"}
{"Compound": "Cc1cccc(CONC(=O)c2ccc(C(N)=O)cc2)c1", "target": "SIRT6", "assay": "enzyme activity, inhibitor, fluorescence", "setting": "100 µM", "inhibition": "84%"}
{"Compound": "Cc1cnc(C(=O)NCCNC(=O)Cn2[nH]c(=O)c3ccccc3c2=O)cn1", "target": "Poly [ADP-ribose] polymerase 2 (PARP2, Homo sapiens, UniProt Q9UGN5)", "assay": "enzyme activity, inhibitor", "setting": "0.5 µM", "inhibition": "~50%"}
{"Compound": "O=C(NC1CCC1)[C@H](Cc1c[nH]c2ccccc12)NC(=O)[C@H](CCCCNC(=S)NCCc1nnn[nH]1)NS(=O)(=O)c1cccc(F)c1", "target": "SIRT6", "assay": "enzyme activity, inhibitor", "setting": "10 µM", "inhibition": "6%"}
{"Compound": "N=c1n(CCN2CCCCC2)c2ccccc2n1CC(O)c1cccc(Br)c1 (stereo not shown)", "target": "SCN5A", "assay": "ion current, inhibitor, patch clamp", "test system": "CHO", "setting": "10 µM", "inhibition": "66%"}
{"Compound": "NC(=S)c1ccc(C(=O)NOCc2ccc(C(F)(F)F)cc2)cc1", "target": "SIRT6", "assay": "enzyme activity, inhibitor, fluorescence", "setting": "100 µM", "inhibition": "89.2%"}
{"Compound": "CN(Cc1ccc(NC(=O)C2=Cc3cc(-c4ccc(OCCCCCO)cc4)ccc3CCC2)cc1)C1CCOCC1", "target": "CCR2", "assay": "ligand displacement, radioligand", "setting": "1 µM, cell membranes", "inhibition": "53%"}
{"Compound": "O=C(NO)c1ccc(C(=O)NOCc2ccc(C(F)(F)F)cc2)cc1", "target": "SIRT6", "assay": "enzyme activity, inhibitor, fluorescence", "setting": "100 µM", "inhibition": "93.3%"}
{"Compound": "CC/C(=N\\NC(=O)NCc1cccc(O)c1)c1ccc(O)c(C)c1O", "target": "[Pyruvate dehydrogenase (acetyl-transferring)] kinase isozyme 4, mitochondrial (PDK4, Homo sapiens, UniProt Q16654)", "assay": "enzyme activity, inhibitor", "setting": "0.1 µM", "inhibition": "-2.1%"}
